From ChEMBL document CHEMBL1155918, “Oxadiazole-carbonylaminothioureas as SIRT1 and SIRT2 inhibitors” (J Med Chem, 2008)

How the values were obtained:
[1] = molecular target: T1, NAD-dependent protein deacetylase sirtuin-1 (Homo sapiens) (UniProt Q96EB6); assay: Inhibition of human SIRT1 at 200 uM
T1 sequence (whole entry): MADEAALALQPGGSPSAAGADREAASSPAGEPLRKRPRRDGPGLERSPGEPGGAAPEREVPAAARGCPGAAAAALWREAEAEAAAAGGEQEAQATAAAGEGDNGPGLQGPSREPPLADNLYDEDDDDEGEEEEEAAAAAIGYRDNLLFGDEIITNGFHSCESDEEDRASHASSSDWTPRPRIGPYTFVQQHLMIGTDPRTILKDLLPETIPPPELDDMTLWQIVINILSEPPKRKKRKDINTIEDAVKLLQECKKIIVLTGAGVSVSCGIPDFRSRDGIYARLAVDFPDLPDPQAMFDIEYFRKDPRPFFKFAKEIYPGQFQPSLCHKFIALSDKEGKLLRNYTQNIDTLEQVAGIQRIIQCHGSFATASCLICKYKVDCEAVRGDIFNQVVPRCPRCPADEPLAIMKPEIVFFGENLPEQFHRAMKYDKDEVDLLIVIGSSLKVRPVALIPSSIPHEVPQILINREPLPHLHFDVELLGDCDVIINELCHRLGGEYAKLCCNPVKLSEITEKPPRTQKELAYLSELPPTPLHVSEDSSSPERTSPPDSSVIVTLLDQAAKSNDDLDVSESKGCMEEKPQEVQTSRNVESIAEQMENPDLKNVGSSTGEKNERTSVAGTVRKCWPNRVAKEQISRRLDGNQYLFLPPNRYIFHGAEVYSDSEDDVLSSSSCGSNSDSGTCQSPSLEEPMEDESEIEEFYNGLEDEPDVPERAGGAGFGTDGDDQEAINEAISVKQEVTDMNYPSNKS
Procedure, shortened: (§1)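 Single-concentration screen at 200 µM compound in the NAD⁺-based assay, with radiolabeled nicotinamide release read by thin layer chromatography. Result is % inhibition ± standard deviation (n = 2-3).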

[2] = molecular target: T2, NAD-dependent protein deacetylase sirtuin-2 (Homo sapiens) (UniProt Q8IXJ6); assay: Inhibition of human SIRT2 at 200 uM; procedure, shortened: as §1
T2 sequence (whole entry): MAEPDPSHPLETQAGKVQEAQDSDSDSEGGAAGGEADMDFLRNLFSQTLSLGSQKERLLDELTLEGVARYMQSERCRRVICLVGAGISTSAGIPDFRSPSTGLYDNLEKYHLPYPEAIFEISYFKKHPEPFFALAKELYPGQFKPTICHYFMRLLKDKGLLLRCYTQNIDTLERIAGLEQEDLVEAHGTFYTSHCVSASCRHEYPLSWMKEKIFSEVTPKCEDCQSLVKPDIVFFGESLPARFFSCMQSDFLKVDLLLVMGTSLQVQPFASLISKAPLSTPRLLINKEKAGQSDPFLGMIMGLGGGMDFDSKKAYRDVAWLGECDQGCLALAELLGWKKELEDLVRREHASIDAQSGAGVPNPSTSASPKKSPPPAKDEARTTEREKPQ

[3] = molecular target: T3, NAD-dependent protein deacetylase sirtuin-1 (Homo sapiens, UniProt Q96EB6); assay: Inhibition of human SIRT1 assessed as nicotinamide releasing by microplate filtration assay
T3 sequence (Q96EB6 whole entry): T1 sequence (whole entry)

[4] = molecular target: T4, NAD-dependent protein deacetylase sirtuin-2 (Homo sapiens, UniProt Q8IXJ6); assay: Inhibition of human SIRT2 assessed as nicotinamide releasing by microplate filtration assay
T4 sequence (Q8IXJ6 whole entry): T2 sequence (whole entry)

inhibition [1]	inhibition [2]	IC50 [3]	IC50 [4]	SMILES
54%	71%	318 µM	74 µM	O=C(NNC(=S)Nc1ccc(C(F)(F)F)cc1)c1nc(-c2cccc3ccccc23)no1
20%	18%			CC(C)(C)c1ccc(-c2noc(C(=O)NCC(=O)Nc3cccc(C(F)(F)F)c3)n2)cc1
22%	7%			CCCCNC(=O)NNC(=O)c1nc(-c2ccc(C(C)(C)C)cc2)no1
57%	56%	13 µM	113 µM	O=C(NNC(=S)Nc1cccc(C(F)(F)F)c1)c1nc(-c2cccc3ccccc23)no1
70%	89%	325 µM	109 µM	CC(C)(C)c1ccc(-c2noc(C(=O)NNC(=S)Nc3ccc(C(F)(F)F)cc3)n2)cc1
59%	87%	192 µM	57 µM	CC(C)(C)c1ccc(-c2noc(C(=O)NNC(=S)Nc3cccc(C(F)(F)F)c3)n2)cc1
14%	38%			CC(C)(C)c1ccc(-c2noc(C(=O)NNC(=O)Nc3ccccc3)n2)cc1
10%	35%			O=C(NNC(=S)Nc1ccc(F)cc1)c1nc(-c2cccc3ccccc23)no1
29%	8%			O=C(NNC(=S)Nc1ccc(C(F)(F)F)cc1)c1nc(-c2ccccc2)no1
-2%	29%			CC(C)(C)c1ccc(-c2noc(C(=O)NNC(=S)Nc3ccccc3)n2)cc1
0%	5%			O=C(CCCc1nc(-c2ccccc2)no1)Nc1ccccc1
69%	71%	168 µM	129 µM	CC(C)(C)OC(=O)Nc1cccc(-c2noc(C(=O)NNC(=S)Nc3ccc(C(F)(F)F)cc3)n2)c1
4%	-4%			O=C(NNC(=S)Nc1ccc(C(F)(F)F)cc1)c1nc(-c2cccnc2)no1
18%	39%			CC(C)(C)c1ccc(-c2noc(C(=O)NNC(=O)Nc3cccc([N+](=O)[O-])c3)n2)cc1
	22%			O=C(NNC(=S)Nc1ccc(F)cc1)c1nc(-c2ccccc2)no1
28%	17%			O=C(CNC(=O)c1nc(-c2ccccc2)no1)Nc1ccccc1
17%	0%			CC(C)(C)c1ccc(-c2noc(CCCC(=O)Nc3cccc(C(F)(F)F)c3)n2)cc1
12%	51%		257 µM	O=C(NNC(=O)c1nc(-c2cccc3ccccc23)no1)Nc1cccc(C(F)(F)F)c1
